Calls of active or inactive are those of the source. No cut-off for these calls is given here.
How the values were obtained:
Mus musculus [1] = experiment: Immunomodulatory activity in C57BL/6 mouse assessed as increase in IFN-gamma secretion in serum at 100 ug/kg, ip by ELISA; format: functional, organism-based
Summary of the method: (§1)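 Glycolipid given once i.p. to B6 mice at 100 μg/kg in 0.1 mL vehicle. Serum IL-4 and IFN-γ followed over time after injection, three mice per group, each serum sampled individually. IFN-γ/IL-4 selectivity expressed two ways: ratio of areas under the time–concentration curves, and ratio of peak (maximum) production.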

Mus musculus [2] = experiment: Immunomodulatory activity in C57BL/6 mouse assessed as increase in IL-4 secretion in serum at 100 ug/kg, ip by ELISA; format: functional, organism-based; summary of the method: as §1
Mus musculus [3] = experiment: Immunomodulatory activity in C57BL/6 mouse assessed as serum IFNgamma/IL-4 maximum productivity ratio at 100 ug/kg, ip by ELISA; format: functional; summary of the method: as §1
Mus musculus [4] = experiment: Immunomodulatory activity in C57BL/6 mouse assessed as serum IFNgamma/IL-4 AUC ratio at 100 ug/kg, ip by ELISA; format: functional; summary of the method: as §1
Mus musculus [5] = experiment: Immunomodulatory activity in C57BL/6 mouse assessed as increase in IL-4 secretion in serum at 100 ug/kg, ip after 3 hrs by ELISA; format: functional, organism-based; summary of the method: as §1

Compound	Activity (Mus musculus [1])	Activity (Mus musculus [2])	Ratio (Mus musculus [3])	Ratio (Mus musculus [4])	Activity (Mus musculus [5])
CCCCCCCCCCCCCC[C@@H](O)[C@@H](O)[C@H](CO[C@H]1O[C@H](CO)[C@H](O)[C@H](O)[C@H]1O)NC(=O)C(F)(F)C(F)(F)C(F)(F)C(F)(F)C(F)(F)C(F)(F)C(F)(F)C(F)(F)C(F)(F)C(F)(F)C(F)(F)C(F)(F)C(F)(F)F	inactive	inactive			
CCCCCCCCCCCCCC[C@@H](O)[C@@H](O)[C@H](CO[C@H]1S[C@H](CO)[C@H](O)[C@H](O)[C@H]1O)NC(=O)C(F)(F)C(F)(F)C(F)(F)C(F)(F)C(F)(F)C(F)(F)C(F)(F)F			9	26.7	
CCCCCCCCCCCCCC[C@@H](O)[C@@H](O)[C@H](CO[C@H]1S[C@H](CO)[C@H](O)[C@H](O)[C@H]1O)NC(=O)CCCCCCC(F)(F)F	inactive	inactive			
CCCCCCCCCCCCCC[C@@H](O)[C@@H](O)[C@H](CO[C@H]1O[C@H](CO)[C@H](O)[C@H](O)[C@H]1O)NC(=O)CCCCCCC(F)(F)F	inactive	inactive			
CCCCCCCCCCCCCCCCCCCCCCCCCC(=O)N[C@@H](CO[C@H]1O[C@H](CO)[C@H](O)[C@H](O)[C@H]1O)[C@H](O)[C@H](O)CCCCCCCCCCCCCC [RGI-7000]	Active		2.8	12.1	Active
CCCCCCCCCCCCCC[C@@H](O)[C@@H](O)[C@H](CO[C@H]1O[C@H](CO)[C@H](O)[C@H](O)[C@H]1O)NC(=O)C(F)(F)C(F)(F)C(F)(F)C(F)(F)C(F)(F)C(F)(F)C(F)(F)F			3.4	5.8	
CCCCCCCCCCCCCC[C@@H](O)[C@@H](O)[C@H](CO[C@H]1S[C@H](CO)[C@H](O)[C@H](O)[C@H]1O)NC(=O)C(F)(F)C(F)(F)C(F)(F)C(F)(F)C(F)(F)C(F)(F)C(F)(F)C(F)(F)C(F)(F)C(F)(F)C(F)(F)C(F)(F)C(F)(F)F			0.59	0.58	
